We go through eight compounds from ChEMBL document CHEMBL1147647, “Second generation, orally active, antimalarial, artemisinin-derived trioxane dimers with high stability, efficacy, and anticancer activity” (J Med Chem, 2006).

The subject of assay [1] is Plasmodium falciparum. As to the kind of experiment: Antimalarial activity against chloroquine-sensitive Plasmodium falciparum NF54. The format is functional, organism-based.
The test system of assay [2] is Plasmodium falciparum. As to the kind of experiment: Antimalarial activity against chloroquine-sensitive Plasmodium falciparum NF54 in mice (Mus musculus) by peroral dose. The note with it: NF54, po. Format: functional. A digest of the protocol:
(§1)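 In mice, a single dose of 3, 10 or 30 mg/kg was given orally or subcutaneously. ED50 in mg/kg was derived from these doses following a published protocol.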

Assay [3] deals with Plasmodium falciparum. In words: Antimalarial activity against chloroquine-sensitive Plasmodium falciparum NF54 in mice (Mus musculus) by subcutaneous dose. Format: functional. The note with it: NF54, sc. The gist of the method:
as §1

The subject of another assay is SK-MEL-5. As to the kind of experiment: Antiproliferative activity against SK-MEL-5 cell line. The format is functional, cell-based. To be noted: Homo sapiens. A digest of the protocol:
(§2)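 Growth inhibition was tested in vitro across the NCI Developmental Therapeutics Program 60-line human cancer panel at nanomolar to micromolar concentrations.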

The subject of a further assay is HOP-92. In words: Antiproliferative activity against HOP92 cell line. The note with it: Homo sapiens. The format is functional, cell-based. A digest of the protocol: as §2
Another assay has as its system HeLa. As to the kind of experiment: Antiproliferative activity against HeLa cell line. The note with it: Homo sapiens. The format is functional, cell-based. A digest of the protocol:
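HeLa human cervical cancer cells were tested in vitro with an XTT tetrazolium colorimetric proliferation assay, using a modified version of a reported protocol. IC50 was determined.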

A further assay relates to BT-549. As to the kind of experiment: Antiproliferative activity against BT549 cell line. The note with it: Homo sapiens. Format: functional, cell-based. A digest of the protocol:
as §2

Calls of active or inactive are those of the source. No cut-off for these calls is given here.

`CCOP(=O)(OCC)OCc1cc(C[C@H]2O[C@@H]3O[C@]4(C)CC[C@H]5[C@H](C)CC[C@@H]([C@H]2C)[C@@]35OO4)c(C[C@H]2O[C@@H]3O[C@]4(C)CC[C@H]5[C@H](C)CC[C@@H]([C@H]2C)[C@@]35OO4)cc1COP(=O)(OCC)OCC`: 3 nM corresponded to half-maximal inhibition with Plasmodium falciparum [1] (IC50).

As to `C[C@H]1[C@H](OC(=O)CCC(=O)[O-])O[C@@H]2O[C@@]3(C)CC[C@H]4[C@H](C)CC[C@@H]1[C@@]24OO3.[Na+]` [SODIUM ARESUNATE], the figures for the median effective dose (ED50) in the assay with Plasmodium falciparum [2] and in the assay on Plasmodium falciparum [3] were 4 mg/kg and 2.2 mg/kg, respectively.

As to `C[C@H]1[C@@H](Cc2cc3c(cc2C[C@H]2O[C@@H]4O[C@]5(C)CC[C@H]6[C@H](C)CC[C@@H]([C@H]2C)[C@@]46OO5)COP(=O)(Oc2ccccc2)OC3)O[C@@H]2O[C@]3(C)CC[C@H]4[C@H](C)CC[C@@H]1[C@@]24OO3` (some centres not stated), in the assay on Plasmodium falciparum [1], 3.7 nM corresponded to half-maximal inhibition (IC50).

In the case of `COC(=O)c1cc(C[C@H]2O[C@@H]3O[C@]4(C)CC[C@H]5[C@H](C)CC[C@@H]([C@H]2C)[C@@]35OO4)c(C[C@H]2O[C@@H]3O[C@]4(C)CC[C@H]5[C@H](C)CC[C@@H]([C@H]2C)[C@@]35OO4)cc1C(=O)OC`, the outcome in the assay on SK-MEL-5, with HOP-92 and in the assay with BT-549 was Active. The half-inhibitory concentration (IC50) – broadly, the point on the concentration scale where inhibition reaches its midpoint – in the assay on HeLa was determined as 500 nM; in the assay with Plasmodium falciparum [1], 1.6 nM. The 50% effective dose (ED50) (usually the dose that gives a 50% effect, or the effect in half of the subjects) with Plasmodium falciparum [3] came to 0.71 mg/kg.

On to `C[C@@H]1CC[C@H]2[C@@H](C)C(=O)O[C@@H]3O[C@@]4(C)CC[C@@H]1[C@]32OO4` [ARTEMISININ], for which 6.6 nM corresponded to half-maximal inhibition with Plasmodium falciparum [1] (IC50).

Consider `C[C@H]1[C@@H](Cc2cc(C(=O)O)c(C(=O)O)cc2C[C@H]2O[C@@H]3O[C@]4(C)CC[C@H]5[C@H](C)CC[C@@H]([C@H]2C)[C@@]35OO4)O[C@@H]2O[C@]3(C)CC[C@H]4[C@H](C)CC[C@@H]1[C@@]24OO3`, for which the IC50 in the assay on Plasmodium falciparum [1] turned out to be 360 nM.

In turn, `C=C(C[C@H]1O[C@@H]2O[C@]3(C)CC[C@H]4[C@H](C)CC[C@@H]([C@H]1C)[C@@]24OO3)C(=C)C[C@H]1O[C@@H]2O[C@]3(C)CC[C@H]4[C@H](C)CC[C@@H]([C@H]1C)[C@@]24OO3` came in with an IC50 in the assay with Plasmodium falciparum [1] of 2.9 nM.

Consider `C[C@H]1[C@@H](Cc2cc(CO)c(CO)cc2C[C@H]2O[C@@H]3O[C@]4(C)CC[C@H]5[C@H](C)CC[C@@H]([C@H]2C)[C@@]35OO4)O[C@@H]2O[C@]3(C)CC[C@H]4[C@H](C)CC[C@@H]1[C@@]24OO3`, for which the values for the ED50 in the assay with Plasmodium falciparum [2] and in the assay with Plasmodium falciparum [3] were 2.6 mg/kg and 0.06 mg/kg, respectively. Besides, the IC50 in the assay on HeLa was 46.5 nM; in the assay with Plasmodium falciparum [1], 0.77 nM.
